This note sets out measurements from ChEMBL document CHEMBL3227928, “Phosphonate analogue of 2'-deoxy-5-fluorouridylic acid” (J Med Chem, 1979).

Experiment [1] concerns the target T1, Thymidylate synthase (Lactobacillus casei, UniProt P00469).
T1 sequence (P00469 whole entry): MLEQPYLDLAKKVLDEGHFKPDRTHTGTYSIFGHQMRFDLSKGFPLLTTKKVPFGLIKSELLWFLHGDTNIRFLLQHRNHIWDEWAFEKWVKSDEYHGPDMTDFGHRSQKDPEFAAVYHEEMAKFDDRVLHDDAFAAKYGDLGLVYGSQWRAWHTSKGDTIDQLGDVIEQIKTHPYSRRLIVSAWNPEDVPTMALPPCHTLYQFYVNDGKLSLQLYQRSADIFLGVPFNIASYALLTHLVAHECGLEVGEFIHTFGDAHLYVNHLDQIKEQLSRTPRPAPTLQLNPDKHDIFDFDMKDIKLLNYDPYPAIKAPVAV
The experiment is described as follows: Inhibition of Lactobacillus casei thymidylate synthetase using dUMP as substrate preincubated for 20 mins followed by substrate addition. The arrangement: species or system Lacticaseibacillus casei. A digest of the protocol: (§1)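 Enzyme and inhibitor preincubated 20 min at 30 °C in assay mix with 0.11 M 2-mercaptoethanol, 3 × 10^-4 M tetrahydrofolate, 0.012 M formaldehyde and 0.021 M MgCl2. Reaction started by adding dUMP to 4 × 10^-5 M. Enzyme concentrations were 8 × 10^-9 M for L. casei, 8 × 10^-9 M for E. coli (calculated assuming the L. casei turnover number) and 4 × 10^-9 M for T2. Concentration giving 50% inhibition reported.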

For experiment [2], the target named is T2, Thymidylate synthase (Lactobacillus casei) (UniProt P00469).
T2 sequence (whole entry): T1 sequence (P00469 whole entry)
Briefly: Inhibition of Lactobacillus casei thymidylate synthetase using dUMP as substrate at 20 uM preincubated for 20 mins followed by substrate addition relative to control. Conditions: Lacticaseibacillus casei.

The target of experiment [3] is T2, Thymidylate synthase (Lactobacillus casei). Briefly: Inhibition of Lactobacillus casei thymidylate synthetase using dUMP as substrate at 20 uM preincubated for 10 mins followed by substrate addition relative to control. Particulars: Lacticaseibacillus casei.
Experiment [4] in a line: Inhibition of Escherichia coli thymidylate synthetase using dUMP as substrate preincubated for 20 mins followed by substrate addition. A digest of the protocol: as §1
The target of experiment [5] is T2, Thymidylate synthase (Lactobacillus casei). The experiment is described as follows: Inhibition of Lactobacillus casei thymidylate synthetase using dUMP as substrate at 20 uM preincubated for 0 mins followed by substrate addition relative to control. Conditions: Lacticaseibacillus casei.
Experiment [6] shares this target. Briefly: Inhibition of Lactobacillus casei thymidylate synthetase using dUMP as substrate at 20 uM preincubated for 5 mins followed by substrate addition relative to control. Conditions: Lacticaseibacillus casei.
The nature of experiment [7]: Cytotoxicity against human Hep2 cells assessed as growth inhibition. The format is functional. Conditions: HEp-2, read-out: ED50 (the source's name).
Experiment [8] in a line: Inhibition of coliphage T2 thymidylate synthetase using dUMP as substrate preincubated for 20 mins followed by substrate addition. On the set-up: species or system Enterobacteria phage T2. A digest of the protocol: as §1
Experiment [9] has as its target T2, Thymidylate synthase (Lactobacillus casei). The experiment is described as follows: Inhibition of Lactobacillus casei thymidylate synthetase using dUMP as substrate at 20 uM preincubated for 40 mins followed by substrate addition relative to control. Conditions: Lacticaseibacillus casei.

As to `O=c1[nH]c(=O)n([C@H]2C[C@H](O)[C@@H](CCP(=O)(O)O)O2)cc1F`, the IC50 – broadly, the point on the concentration scale where inhibition reaches its midpoint – in [1] worked out at 7 µM; in [4] it was 600 nM; in [8], 60 nM. The inhibition – broadly, the share of the control response that was lost under treatment – came out at 75% in [2]; 64% in experiment [3]; 0% in [5]; 45% in experiment [6]; 85% in experiment [9]. In addition, in experiment [7], the EC50 worked out at 45 µM.
